Reference: ChEMBL document CHEMBL4699586, “Synthesis and biological evaluation of NQO1-activated prodrugs of podophyllotoxin as antitumor agents” (Bioorg Med Chem, 2020)
The source made the active and inactive calls. The rule behind the calls is not given here.

Key:
[1] = Metabolic stability in human liver S9 fraction at 10 uM incubated for 9 hrs in presence of NADPH by HPLC analysis; type: ADME, subcellular; settings: s9, 9 h
Procedure, shortened: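 Pooled human liver S9 fraction (0.5 mg) in 10 mM PBS pH 7.4 with 2% Tween 80, substrate 10 μM, 37 °C; started with 100 μM NADPH, quenched with cold acetonitrile at 0–540 min; centrifuged supernatant analysed by HPLC, UV 292 nm; triplicate.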

[2] = Toxicity in BALB/c mouse xenografted with human HepG2 cells assessed as damage in kidney at 5 to 10 mg/kg, ip administered every other day for 17 consecutive days and measured on day 17 by H&E staining based light microscopic analysis; type: organism-based; settings: in vivo, 408 h, dose 5-10 mg/kg, time 17 day
Procedure, shortened: (§1)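 Six-week-old BALB/c nude mice carrying s.c. HepG2 tumours (5×10⁶ cells in PBS) randomized at 70–100 mm³, 6 per group; i.p. dosing every other day for 17 days in 5% DMSO/40% PEG300/5% Tween 80/50% saline; day-17 organs fixed in 4% paraformaldehyde, paraffin-embedded, H&E stained, light microscopy versus control.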

[3] = biological target: T1, NAD(P)H dehydrogenase [quinone] 1 (Homo sapiens, UniProt P15559); experiment: Prodrug release assessed as recombinant NQO1 (unknown origin)-mediated N-(4-methylenecyclohexa-2,5-dienylidene)methanamine formation formation at 20 uM measured after 30 mins in presence of NADPH by HRMS analysis; type: ADME; settings: 0.5 h
T1 sequence (P15559 whole entry, the tested form may be a part): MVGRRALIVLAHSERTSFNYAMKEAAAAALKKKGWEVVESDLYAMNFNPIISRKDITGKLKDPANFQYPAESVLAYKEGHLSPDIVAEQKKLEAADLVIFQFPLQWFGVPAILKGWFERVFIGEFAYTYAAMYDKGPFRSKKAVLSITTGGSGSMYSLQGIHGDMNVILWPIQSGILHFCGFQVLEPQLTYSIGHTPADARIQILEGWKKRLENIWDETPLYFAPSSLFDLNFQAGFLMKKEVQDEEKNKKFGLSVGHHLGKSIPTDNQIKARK
Procedure, shortened: (§2)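 Recombinant NQO1 (final 10 μg/mL) added to start reaction in 10 mM PBS with 2% Tween 80, 100 μM NADPH and 20 μM prodrug. Incubated at 37 °C, stopped with cold acetonitrile and centrifuged cold. Supernatant analysed by HRMS for release fragments.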

[4] = test system: HepG2; experiment: Induction of apoptosis in human HepG2 cells assessed as early apoptotic cells at 50 nM incubated for 24 hrs by annexin V-FITC and propidium iodide based flow cytometry analysis (reference value: 1.84 %); type: functional
[5] = test system: L02; experiment: Cytotoxicity against NQO1-deficient human L02 cells assessed as reduction in cell viability incubated for 48 hrs by MTT assay; type: cell-based; settings: L02, 48 h
Procedure, shortened: (§3)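 Cell lines A549, HepG2, hypoxic A549/Hyp and HepG2/Hyp, taxol-resistant A549/T, and normal LO2. Log-phase cells allowed to adhere in 96-well plates, then exposed to compound for 48 h. MTT added for 2–3 h. Formazan dissolved in DMSO and absorbance read at 570 nm; IC50 derived.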

[6] = test system: HepG2; experiment: Induction of apoptosis in human HepG2 cells assessed as late apoptotic cells at 50 nM incubated for 24 hrs by annexin V-FITC and propidium iodide based flow cytometry analysis (reference value: 1.56 %); type: functional
[7] = Toxicity in BALB/c mouse xenografted with human HepG2 cells assessed as damage in lung at 5 to 10 mg/kg, ip administered every other day for 17 consecutive days and measured on day 17 by H&E staining based light microscopic analysis; type: organism-based; settings: in vivo, 408 h, dose 5-10 mg/kg, time 17 day; procedure, shortened: as §1
[8] = test system: HepG2; experiment: Induction of cell cycle arrest in human HepG2 cells assessed as increase in cells accumulation at G2/M phase at 50 nM incubated for 24 hrs by propidium iodide based flow cytometry analysis relative to control; type: functional
Procedure, shortened: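 HepG2 plated in 12-well plates for 24 h, treated with compound (50 nM) for 24 h. Harvested, washed twice in cold PBS, held in 70% ethanol for 3 h. RNase A treatment 1 h at ambient temperature, then PI stain. Phase distribution by flow cytometry, compared with DMSO control.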

[9] = biological target: T1, NAD(P)H dehydrogenase [quinone] 1; experiment: Prodrug release assessed as recombinant NQO1 (unknown origin)-mediated podophyllotoxin formation at 20 uM measured after 30 mins in presence of NADPH by HRMS analysis; type: ADME; settings: 0.5 h; procedure, shortened: as §2
[10] = Stability of the compound in PBS buffer at 10 uM at pH 5 to 9 incubated for 9 hrs in presence of NADPH by HPLC analysis; type: physicochemical; settings: pH 5, 9 h
Procedure, shortened: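 No NQO1 present; 10 μM substrate with 100 μM NADPH in PBS containing 2% Tween 80 across pH values 5–9 at 37 °C; timed samples quenched with cold acetonitrile, centrifuged, and quantified by C18 HPLC with UV detection at 292 nm; triplicate.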

[11] = biological target: T1, NAD(P)H dehydrogenase [quinone] 1; experiment: Prodrug release assessed as recombinant NQO1 (unknown origin)-mediated 6-hydroxy-4,4,5,7-tetramethylchroman-2-one formation formation at 20 uM measured after 30 mins in presence of NADPH by HRMS analysis; type: ADME; settings: 0.5 h; procedure, shortened: as §2
[12] = test system: A549; experiment: Cytotoxicity against hypoxia-induced human A549 cells assessed as reduction in cell viability incubated for 48 hrs by MTT assay; type: functional, cell-based; settings: A549, 48 h; procedure, shortened: as §3
[13] = organism: Sus scrofa; experiment: Inhibition of porcine tubulin polymerization at 3 uM measured every 30 secs for 1 hr
Procedure, shortened: (§4)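 Commercial tubulin polymerization kit run per manufacturer; test agent at 3 μM with vehicle control, with or without added NQO1 depending on group; absorbance at 340 nm read every 30 s for 1 h to give polymerization/depolymerization kinetic curves.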

[14] = test system: HepG2; experiment: Induction of apoptosis in human HepG2 cells assessed as viable cells at 50 nM incubated for 24 hrs by annexin V-FITC and propidium iodide based flow cytometry analysis (reference value: 95.66 %); type: functional; settings: read-out: Activity
[15] = test system: HepG2; experiment: Induction of apoptosis in human HepG2 cells assessed as necrotic cells at 50 nM incubated for 24 hrs by annexin V-FITC and propidium iodide based flow cytometry analysis (reference value: 0.94 %); type: functional
[16] = Metabolic stability in rat plasma at 10 uM incubated for 9 hrs in presence of NADPH by HPLC analysis; type: ADME, cell-free
Procedure, shortened: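 Rat plasma deproteinized by vortexing and centrifugation (10000 rpm, 5 min); supernatant incubated with 10 μM substrate plus 2% Tween 80 at 37 °C for 0–540 min; after centrifugation, supernatant analysed by HPLC (UV 292 nm); run in triplicate.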

[17] = test system: HepG2; experiment: Cytotoxicity against human HepG2 cells overexpressing NQO1 assessed as reduction in cell viability incubated for 48 hrs by MTT assay; type: functional, cell-based; settings: HepG2, 48 h; procedure, shortened: as §3
[18] = Toxicity in BALB/c mouse xenografted with assessed as damage in heart at 5 to 10 mg/kg, ip administered every other day for 17 consecutive days and measured on day 17 by H&E staining based light microscopic analysis; type: organism-based; settings: in vivo, 408 h, dose 5-10 mg/kg, time 17 day; procedure, shortened: as §1
[19] = test system: A549; experiment: Cytotoxicity against human A549 cells overexpressing NQO1 assessed as reduction in cell viability incubated for 48 hrs by MTT assay; type: functional, cell-based; settings: A549, 48 h; procedure, shortened: as §3
[20] = test system: HepG2; experiment: Cytotoxicity against hypoxia-induced human HepG2 cells assessed as reduction in cell viability incubated for 48 hrs by MTT assay; type: functional, cell-based; settings: HepG2, 48 h; procedure, shortened: as §3
[21] = organism: Sus scrofa; experiment: Inhibition of porcine tubulin polymerization at 3 uM in presence of NQO1 and NADPH measured for 1 hr for every 30 sec; procedure, shortened: as §4
[22] = test system: A549; experiment: Cytotoxicity against taxol-resistant human A549 cells assessed as reduction in cell viability incubated for 48 hrs by MTT assay; type: functional, cell-based; settings: A549, 48 h; procedure, shortened: as §3
[23] = Selectivity index, ratio of IC50 for NQO1-deficient human L02 cells to IC50 for human HepG2 cells overexpressing NQO1 incubated for 48 hrs by MTT assay
Procedure, shortened: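 IC50 in LO2 divided by IC50 in HepG2. Both from MTT after 48 h exposure, with absorbance read at 570 nm.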

[24] = test system: HepG2; experiment: Antitumor activity against human HepG2 cells xenografted in BALB/c nude mouse assessed as tumor growth suppression at 10 mg/kg, ip administered every other day for 17 consecutive days and measured on day 17 by caliper analysis relative to control; type: functional; settings: 408 h, time 17 day, read-out: TGI
Procedure, shortened: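 BALB/c nude mice, 6 weeks old, given 5×10^6 HepG2 cells s.c. in sterile PBS. Randomized at tumour 70–100 mm³, 6 per group. Dosing i.p. every other day for 17 days in 5% DMSO/40% PEG300/5% Tween-80/50% saline; vehicle arm as control. Caliper volume every 2 days as V = AB²/2. Tumours excised and weighed on day 17; growth inhibition rate calculated.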

[25] = Toxicity in BALB/c mouse xenografted with human HepG2 cells assessed as damage in liver at 5 to 10 mg/kg, ip administered every other day for 17 consecutive days and measured on day 17 by H&E staining based light microscopic analysis; type: organism-based; settings: in vivo, 408 h, dose 5-10 mg/kg, time 17 day; procedure, shortened: as §1
[26] = biological target: Tubulin (Homo sapiens) (UniProt P68371+Q9H4B7+P0DPH7+P68366+Q13509+Q71U36+P04350+Q3ZCM7+P07437+P68363+Q9BQE3+Q6PEY2+Q13885+Q9BVA1+Q9BUF5); experiment: Inhibition of microtubule assembly in human HepG2 cells at 50 nM incubated for 48 hrs by immunofluorescence microscopic analysis; type: cell-based
Procedure, shortened: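 HepG2 seeded 12 h at 37 °C, 5% CO₂, then exposed 48 h alongside DMSO vehicle; methanol-fixed, permeabilized in 0.5% Triton X-100/PBS, α-tubulin primary antibody overnight at 4 °C, fluorescent secondary 1 h, DAPI nuclear counterstain; fluorescence microscopy imaging of microtubule networks.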

[27] = Toxicity in BALB/c mouse xenografted with human HepG2 cells assessed as body weight reduction at 10 mg/kg, ip administered every other day for 17 consecutive days and measured on day 17; type: organism-based; settings: in vivo, 408 h, time 17 day
Procedure, shortened: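 HepG2 xenografts in 6-week BALB/c nude mice (s.c., 5×10⁶ cells), grouped at 70–100 mm³, n=6; i.p. dosing every other day for 17 days in 5% DMSO/40% PEG300/5% Tween 80/50% saline vehicle; body weight recorded every 2 days.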

[28] = Toxicity in BALB/c mouse xenografted with human HepG2 cells assessed as damage in spleen at 5 to 10 mg/kg, ip administered every other day for 17 consecutive days and measured on day 17 by H&E staining based light microscopic analysis; type: organism-based; settings: in vivo, 408 h, dose 5-10 mg/kg, time 17 day; procedure, shortened: as §1
[29] = Toxicity in BALB/c mouse xenografted with human HepG2 cells assessed as animal death at 10 mg/kg, ip administered every other day for 17 consecutive days and measured on day 17; type: organism-based; settings: in vivo, 408 h, time 17 day
Procedure, shortened: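 HepG2 s.c. xenografts in BALB/c nude mice, 6 per group. Compound given i.p. every other day for 17 days in 5% DMSO/40% PEG300/5% Tween-80/50% saline. Deaths recorded over the experimental period. Body weight monitored every 2 days.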

## COc1cc([C@@H]2c3cc4c(cc3[C@@H](OC(=O)OCc3ccc(N(C)C(=O)CC(C)(C)C5=C(C)C(=O)C(C)=C(C)C5=O)cc3)[C@H]3COC(=O)[C@H]23)OCO4)cc(OC)c1OC
[1]
  Stabilty: Stable
[2]
  Activity: Non-Toxic
[3]
  Drug metabolism: Metabolite_Detected
[4]
  Activity: 1.74%
[5]
  IC50: 312 nM
[6]
  Activity: 15.76%
[7]
  Activity: Non-Toxic
[8]
  Activity: 27.3%
[9]
  Drug metabolism: Metabolite_Detected
[10]
  Stabilty: Stable
[11]
  Drug metabolism: Metabolite_Detected
[12]
  IC50: 185 nM
[13]
  inhibition: inactive
[14]
  viability at 0.05 µM: 63.5%
[15]
  Activity: 18.99%
[16]
  Stabilty: Stable
[17]
  IC50: 84 nM
[18]
  Activity: Non-Toxic
[19]
  IC50: 100 nM
[20]
  IC50: 113 nM
[21]
  inhibition: Active
[22]
  IC50: 197 nM
[23]
  Ratio IC50: 3.72
[24]
  inhibition in vivo at 10 mg/kg: 64%
[25]
  Activity: Non-Toxic
[26]
  inhibition: Active
[27]
  Activity: Non-Toxic
[28]
  Activity: Non-Toxic

## COc1cc([C@@H]2c3cc4c(cc3[C@@H](OC(=O)OCc3ccc(NC(=O)CC(C)(C)C5=C(C)C(=O)C(C)=C(C)C5=O)cc3)[C@H]3COC(=O)[C@H]23)OCO4)cc(OC)c1OC
[5]
  IC50: 452 nM
[12]
  IC50: 596 nM
[17]
  IC50: 262 nM
[19]
  IC50: 274 nM
[20]
  IC50: 425 nM
[22]
  IC50: 574 nM

## COc1cc([C@@H]2c3cc4c(cc3[C@@H](OC(=O)CC(C)(C)C3=C(C)C(=O)C(C)=C(C)C3=O)[C@H]3COC(=O)[C@H]23)OCO4)cc(OC)c1OC
[5]
  IC50: 228 nM
[12]
  IC50: 315 nM
[17]
  IC50: 107 nM
[19]
  IC50: 160 nM
[20]
  IC50: 193 nM
[22]
  IC50: 302 nM

## COc1cc([C@@H]2c3cc4c(cc3[C@H](O)[C@H]3COC(=O)[C@H]23)OCO4)cc(OC)c1OC [PODOFILOX]
[29]
  Activity: Toxic
[4]
  Activity: 2.88%
[5]
  IC50: 85 nM
[6]
  Activity: 6.08%
[12]
  IC50: 291 nM
[14]
  viability at 0.05 µM: 83.7%
[15]
  Activity: 7.38%
[17]
  IC50: 83 nM
[19]
  IC50: 105 nM
[20]
  IC50: 209 nM
[22]
  IC50: 338 nM
